Results from ChEMBL document CHEMBL3227924, “Pharmacologically active sulfoximides: 5-hexyl-7-)S-methylsulfonimidoly) xanthone-2-carboxylic acid, a potent antiallergic agent” (1979).
Activity calls are given as the source filed them. The calls are words filed in the database; no cut-off is given here.

Assays:
Assay type in all cases: functional
Rattus norvegicus [1] = experiment: Antiallergic activity in iv dosed ovalbumin-sensitized CFHB rat assessed as inhibition of passive cutaneous anaphylaxis after 30 mins by Evans blue staining; conditions: 0.5 h
Procedure, shortened: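 Rats passively sensitized with 0.1 mL of 1:25 donor anti-ovalbumen serum (IgE plus IgG) at four dorsal sites, then challenged iv 72 h later with ovalbumen 1 mg plus 1% Evans blue (0.5 mL). Compound in Tris buffer/saline given iv 30 s before challenge at ≥3 doses, ≥7 rats per group. Blue spots scored 0–4 at 30 min. ED50 read from the dose–response curve of % inhibition versus controls.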

Rattus norvegicus [2] = experiment: Antiallergic activity in po dosed ovalbumin-sensitized CFHB rat assessed as inhibition of passive cutaneous anaphylaxis after 30 mins by Evans blue staining
Rattus norvegicus [3] = experiment: Antiallergic activity in ovalbumin-sensitized CFHB rat assessed as inhibition of passive cutaneous anaphylaxis at 10 mg/kg, iv after 30 mins by Evans blue staining
Procedure, shortened: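 Sensitized with diluted (1:25) donor serum at four back sites. Challenge came 72 h later, iv, with ovalbumen 1 mg and 1% Evans blue 0.5 mL. Compound dissolved in Tris buffer, diluted in saline, and injected iv 30 s pre-challenge. Groups had at least seven rats, with matched controls. Skin spots were scored 0–4 for severity and area after 30 min. % inhibition came from the test versus control score difference.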

SMILES | ED50 (Rattus norvegicus [1]) | ED50 (Rattus norvegicus [2]; 0.5 h) | other results
CS(=O)(=NC(N)=O)c1ccc2oc3ccc(C(=O)O)cc3c(=O)c2c1 (stereo not drawn) | 0.11 mg/kg | 8.6 mg/kg | 
CCCCCOc1cc(S(C)(=N)=O)cc2c(=O)c3cc(C(=O)O)ccc3oc12 (stereo not drawn) | 0.005 mg/kg | 1.62 mg/kg | 
Cc1ccc(S(=O)(=O)/N=S(\C)c2ccc3oc4ccc(C(=O)O)cc4c(=O)c3c2)cc1 (stereo not drawn) | 0.43 mg/kg |  | 
CS(=O)(=NC(=O)c1ccccc1)c1ccc2oc3ccc(C(=O)O)cc3c(=O)c2c1 (stereo not drawn) | 0.68 mg/kg |  | 
CC(=O)N=S(C)(=O)c1ccc2oc3ccc(C(=O)O)cc3c(=O)c2c1 (stereo not drawn) | 0.065 mg/kg |  | 
O=C([O-])c1cc(=O)c2c(OCC(O)COc3cccc4oc(C(=O)[O-])cc(=O)c34)cccc2o1.[Na+].[Na+] [CROMOLYN SODIUM] | 1.21 mg/kg |  | ED50 (Rattus norvegicus [2]): inactive
CCOC(=O)N=S(C)(=O)c1ccc2oc3ccc(C(=O)O)cc3c(=O)c2c1 (stereo not drawn) |  |  | inhibition in vivo at 10 mg/kg (Rattus norvegicus [3]; 0.5 h): 89%
CS(=N)(=O)c1ccc2oc3ccc(C(=O)O)cc3c(=O)c2c1 (stereo not drawn) | 0.033 mg/kg | 2.72 mg/kg | 
CS(=N)(=O)c1ccc2oc3ccccc3c(=O)c2c1 (stereo not drawn) |  |  | inhibition (Rattus norvegicus [3]): inactive
CCCCCCc1cc(S(C)(=N)=O)cc2c(=O)c3cc(C(=O)O)ccc3oc12 (stereo not drawn) [SUDEXANOX] | 0.005 mg/kg | 0.19 mg/kg | 
Cc1ccc(S(=O)(=O)N=S(C)(=O)c2ccc3oc4ccc(C(=O)O)cc4c(=O)c3c2)cc1 (stereo not drawn) | 3.93 mg/kg |  | 
CCCCCCc1cc(S(C)(=O)=NC(N)=O)cc2c(=O)c3cc(C(=O)O)ccc3oc12 (stereo not drawn) | 0.009 mg/kg |  | 
CCOC(=O)C1=CN=S(=O)(c2ccc3oc4ccc(C(=O)O)cc4c(=O)c3c2)C=C1O (stereo not drawn) |  |  | inhibition (Rattus norvegicus [3]): inactive
